The values that follow come from ChEMBL document CHEMBL1240355 (2010).

In brackets after ≈: the same amount, converted by molar mass. Activity calls are given as the source filed them. The calls are words filed in the database; no cut-off is given here.

Test [1] concerns Salmonella enteritidis. In words: Antibacterial activity against wild type Salmonella enteritidis 104 harboring gyrA D87Y mutant gene by CLSI method. To be noted: Salmonella enterica. The test is classed as functional, Salmonella enterica subsp. enterica serovar Enteritidis.
Test [2] concerns Salmonella enteritidis. In words: Antibacterial activity against ciprofloxacin-susceptibility revert strain of Salmonella enteritidis 104 harboring gyrA D87Y/S83F mutant, parC D79N mutant, soxR E16G/R20H mutant and soxS E52K mutant gene after 20 passages by CLSI method. The test is classed as functional, Salmonella enterica subsp. enterica serovar Enteritidis. The following applies: Salmonella enterica.

Test [3] has as its system Salmonella enteritidis. The test is described as follows: Antibacterial activity against ciprofloxacin-susceptible Salmonella enteritidis 1A-revertC2 harboring gyrA D87Y/S83F mutant, parC D79N mutant, soxR R133C/R20H mutant, soxS E52K mutant and marA I111N/H115Q mutant gene after 70 passages by CLSI method. The class given is functional, Salmonella enterica subsp. enterica serovar Enteritidis. The following applies: Salmonella enterica.

Test [4] relates to Salmonella enteritidis. In words: Antibacterial activity against wild type Salmonella enteritidis 5408 harboring gyrA D87Y mutant gene by CLSI method. The test is classed as functional, Salmonella enterica subsp. enterica serovar Enteritidis. To be noted: Salmonella enterica.
In test [5] the test system is Salmonella enteritidis. The test is described as follows: Antibacterial activity against ciprofloxacin-resistant Salmonella enteritidis 5408 harboring gyrA D87Y mutant, gyrB E466D mutant, parE V461G mutant and ramR G25A mutant gene after 200 passages by CLSI method. The class given is functional, Salmonella enterica subsp. enterica serovar Enteritidis. The following applies: Salmonella enterica.

For test [6], the system named is Salmonella enteritidis. In words: Antibacterial activity against Salmonella enteritidis NCTC 13349 by CLSI method. The test is classed as functional, Salmonella enterica subsp. enterica serovar Enteritidis. To be noted: Salmonella enterica.
Test [7] has as its system Salmonella enteritidis. In words: Antibacterial activity against ciprofloxacin-resistant Salmonella enteritidis 104 harboring gyrA D87Y/S83F mutant, soxR R20H mutant and soxS E52K mutant gene by CLSI method. The following applies: Salmonella enterica.
The test system of test [8] is Salmonella enteritidis. The test is described as follows: Antibacterial activity against ciprofloxacin-resistant Salmonella enteritidis 104 harboring gyrA D87Y/S83F mutant, soxR R20H mutant and soxS E52K mutant gene assessed as reduction in swim motility after overnight incubation. The test is classed as functional, Salmonella enterica subsp. enterica serovar Enteritidis. Summed up:
(§1)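 Swim assay: 1 µl of overnight culture spotted centrally on LB with 0.1% gellan gum, dried 1 h at room temperature, incubated overnight at 30°C. Visible spread measured with a ruler (mm). Reduction expressed relative to the parent strain.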

In test [9] the test system is Salmonella enteritidis. In words: Antibacterial activity against ciprofloxacin-susceptibility revert strain of Salmonella enteritidis 104 harboring gyrA D87Y/S83F mutant, parC D79N mutant, soxR E16G/R20H mutant and soxS E52K mutant gene assessed as reduction in swim motility after overnight incubation. The test is classed as functional, Salmonella enterica subsp. enterica serovar Enteritidis. In short, it runs like this: as §1

The test system of test [10] is Salmonella enteritidis. In words: Antibacterial activity against ciprofloxacin-resistant Salmonella enteritidis 5408 harboring gyrA D87Y mutant, gyrB E466D mutant, parE V461G mutant and ramR G25A mutant gene assessed as reduction in swim motility after overnight incubation. The test is classed as functional, Salmonella enterica subsp. enterica serovar Enteritidis. In short, it runs like this: as §1

The test system of test [11] is Salmonella enteritidis. In words: Antibacterial activity against ciprofloxacin-resistant Salmonella enteritidis 104 harboring gyrA D87Y/S83F mutant, soxR R20H mutant and soxS E52K mutant gene assessed as reduction in swarm motility after overnight incubation. The class given is functional, Salmonella enterica subsp. enterica serovar Enteritidis. Summed up: (§2)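 Swarm assay: overnight LB culture pelleted, washed once, concentrated 50-fold. 2 µl spotted on LB with 0.2% gellan gum, incubated overnight at 30°C. Colony spread measured in mm. Reduction expressed relative to the parent strain.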

The subject of test [12] is Salmonella enteritidis. The test is described as follows: Antibacterial activity against ciprofloxacin-resistant Salmonella enteritidis 5408 harboring gyrA D87Y mutant, gyrB E466D mutant, parE V461G mutant and ramR G25A mutant gene assessed as reduction in swarm motility after overnight incubation. The class given is functional, Salmonella enterica subsp. enterica serovar Enteritidis. Summed up: as §2

In test [13] the test system is Salmonella enteritidis. In words: Antibacterial activity against ciprofloxacin-susceptibility revert strain of Salmonella enteritidis 104 harboring gyrA D87Y/S83F mutant, parC D79N mutant, soxR E16G/R20H mutant and soxS E52K mutant gene assessed as reduction in swarm motility after overnight incubation. The class given is functional, Salmonella enterica subsp. enterica serovar Enteritidis. Summed up:
as §2

In test [14] the test system is Salmonella enteritidis. In words: Antibacterial activity against Salmonella enteritidis by CLSI method. To be noted: Salmonella enterica.
Test [15] relates to Salmonella enteritidis. The test is described as follows: Antibacterial activity against ciprofloxacin-resistant Salmonella enteritidis 104 harboring gyrA D87Y/S83F mutant, soxR R20H mutant and soxS E52K mutant gene after 24 hrs by spectrophotometry. The test is classed as functional, organism-based. To be noted: Salmonella enterica subsp. enterica serovar Enteritidis. Summed up: (§3)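 Growth in TSB: colony from TSA (37°C, 18 h) grown overnight in 10 ml TSB, 1 ml into 100 ml TSB, shaken aerobically at 37°C. Absorbance read hourly for 8 h, then at 24 h, by spectrophotometer.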

Test [16] relates to Salmonella enteritidis. The test is described as follows: Antibacterial activity against ciprofloxacin-resistant Salmonella enteritidis 5408 harboring gyrA D87Y mutant, gyrB E466D mutant, parE V461G mutant and ramR G25A mutant gene after 24 hrs by spectrophotometry. The test is classed as functional, organism-based. The following applies: Salmonella enterica subsp. enterica serovar Enteritidis. In short, it runs like this: as §3

In test [17] the test system is Salmonella enteritidis. The test is described as follows: Antibacterial activity against wild type Salmonella enteritidis 104 harboring gyrA D87Y mutant gene after 24 hrs by spectrophotometry. The class given is functional, organism-based. To be noted: Salmonella enterica subsp. enterica serovar Enteritidis. In short, it runs like this:
as §3

The subject of test [18] is Salmonella enteritidis. The test is described as follows: Antibacterial activity against wild type Salmonella enteritidis 5408 harboring gyrA D87Y mutant gene after 24 hrs by spectrophotometry. The test is classed as functional, organism-based. To be noted: Salmonella enterica subsp. enterica serovar Enteritidis. In short, it runs like this:
as §3

In test [19] the test system is Salmonella enteritidis. In words: Antibacterial activity against ciprofloxacin-susceptibility revert strain of Salmonella enteritidis 104 harboring gyrA D87Y/S83F mutant, parC D79N mutant, soxR E16G/R20H mutant and soxS E52K mutant gene after 24 hrs by spectrophotometry. To be noted: Salmonella enterica subsp. enterica serovar Enteritidis. The class given is functional, organism-based. In short, it runs like this:
as §3

For test [20], the system named is Salmonella enteritidis. In words: Antibacterial activity against ciprofloxacin-susceptible Salmonella enteritidis 1A-revertC2 harboring gyrA D87Y/S83F mutant, parC D79N mutant, soxR R133C/R20H mutant, soxS E52K mutant and marA I111N/H115Q mutant gene after 70 passages after 24 hrs by spectrophotometry. The class given is functional, organism-based. To be noted: Salmonella enterica subsp. enterica serovar Enteritidis. In short, it runs like this: as §3

The test system of test [21] is Salmonella enteritidis. In words: Antibacterial activity against ciprofloxacin-resistant Salmonella enteritidis 104 harboring gyrA D87Y/S83F mutant, soxR R20H mutant and soxS E52K mutant gene assessed as length of bacterial rods by microscopy. The class given is functional, Salmonella enterica subsp. enterica serovar Enteritidis.
In test [22] the test system is Salmonella enteritidis. The test is described as follows: Antibacterial activity against wild type Salmonella enteritidis 104 harboring gyrA D87Y mutant gene assessed as length of bacterial rods by microscopy. The test is classed as functional, Salmonella enterica subsp. enterica serovar Enteritidis.
Test [23] has as its system Salmonella enteritidis. The test is described as follows: Antibacterial activity against ciprofloxacin-resistant Salmonella enteritidis 104 harboring gyrA D87Y/S83F mutant, soxR R20H mutant and soxS E52K mutant gene assessed as width of bacterial rods by microscopy. The class given is functional, Salmonella enterica subsp. enterica serovar Enteritidis.
Test [24] relates to Salmonella enteritidis. The test is described as follows: Antibacterial activity against wild type Salmonella enteritidis 104 harboring gyrA D87Y mutant gene assessed as width of bacterial rods by microscopy. The test is classed as functional, Salmonella enterica subsp. enterica serovar Enteritidis.
The test system of test [25] is Salmonella enteritidis. The test is described as follows: Antibacterial activity against ciprofloxacin-resistant Salmonella enteritidis 5408 harboring gyrA D87Y mutant, gyrB E466D mutant, parE V461G mutant and ramR G25A mutant gene assessed as length of bacterial rods by microscopy. The test is classed as functional, Salmonella enterica subsp. enterica serovar Enteritidis.

Test [26] concerns Salmonella enteritidis. The test is described as follows: Antibacterial activity against wild type Salmonella enteritidis 5408 harboring gyrA D87Y mutant gene assessed as length of bacterial rods by microscopy. The class given is functional, Salmonella enterica subsp. enterica serovar Enteritidis.
Test [27] relates to Salmonella enteritidis. The test is described as follows: Antibacterial activity against ciprofloxacin-resistant Salmonella enteritidis 5408 harboring gyrA D87Y mutant, gyrB E466D mutant, parE V461G mutant and ramR G25A mutant gene assessed as width of bacterial rods by microscopy. The class given is functional, Salmonella enterica subsp. enterica serovar Enteritidis.
Test [28] deals with Salmonella enteritidis. The test is described as follows: Antibacterial activity against wild type Salmonella enteritidis 5408 harboring gyrA D87Y mutant gene assessed as width of bacterial rods by microscopy. The test is classed as functional, Salmonella enterica subsp. enterica serovar Enteritidis.

By MIC is commonly meant the lowest concentration found to suppress growth. Higher therefore signals a need for much substance.

For the compound `CCn1cc(C(=O)O)c(=O)c2ccc(C)nc21` [NALIDIXIC ACID], the minimum inhibitory concentration (MIC) in test [1] is greater than 256 µg/mL; in test [2], greater than 256 µg/mL; in test [3], greater than 256 µg/mL; in test [4], greater than 256 µg/mL; in test [5], greater than 256 µg/mL; in test [6] it was 8 µg/mL (≈ 34.4 µM). This compound showed a minimal inhibitory concentration (MIC) in [7] greater than 256 µg/mL.
In the case of `O=C(O)c1cn(C2CC2)c2cc(N3CCNCC3)c(F)cc2c1=O` [CIPROFLOXACIN], the “inhibition (INH)” value in test [8] was found to be 66%; in test [9], 90%; in test [10] it was 93%; in test [11], 36%; in [12], 46%; in test [13], 36%. This compound also yielded an MIC in [14] of 0.12 µg/mL (≈ 0.362 µM). Further, the result in test [15] and in [16] was inactive. Moreover, the outcome in test [17], in [18], in test [19] and in test [20] was Active. Besides, the Activity is 1.16 um in test [21]; 1.02 um in test [22]; 0.45 um in test [23]; 0.43 um in test [24]; 1 um in test [25]; 1.1 um in [26]. Besides, the Activity in [27] was determined as 0.51 um; in [28], 0.46 um.
In the case of `CN(C)[C@@H]1C(O)=C(C(N)=O)C(=O)[C@@]2(O)C(O)=C3C(=O)c4c(O)cccc4[C@@](C)(O)[C@H]3C[C@@H]12` [TETRACYCLINE], the MIC is 1 µg/mL (≈ 2.25 µM) in [1]; 2 µg/mL (≈ 4.5 µM) in test [2]; 0.5 µg/mL (≈ 1.13 µM) in [3]; 1 µg/mL (≈ 2.25 µM) in test [4]; 2 µg/mL (≈ 4.5 µM) in test [5]; 16 µg/mL (≈ 36 µM) in [7].
In the case of `CC1(C)S[C@@H]2[C@H](NC(=O)[C@H](N)c3ccccc3)C(=O)N2[C@H]1C(=O)O` [AMPICILLIN], the minimum inhibitory concentration (MIC) in test [1] was determined as 1 µg/mL (≈ 2.86 µM); in test [2], 4 µg/mL (≈ 11.4 µM); in test [3], 0.5 µg/mL (≈ 1.43 µM); in [4], 1 µg/mL (≈ 2.86 µM); in [5], 4 µg/mL (≈ 11.4 µM); in [7] it was 16 µg/mL (≈ 45.8 µM).
In the case of `O=C(N[C@H](CO)[C@H](O)c1ccc([N+](=O)[O-])cc1)C(Cl)Cl` [CHLORAMPHENICOL], the MIC was determined as 2 µg/mL (≈ 6.19 µM) in [1]; 8 µg/mL (≈ 24.8 µM) in [2]; 2 µg/mL (≈ 6.19 µM) in test [3]; 4 µg/mL (≈ 12.4 µM) in test [4]; 16 µg/mL (≈ 49.5 µM) in [5]; 128 µg/mL (≈ 396 µM) in test [7].
